Series [1] concerns the target Receptor-interacting serine/threonine-protein kinase 2 (Homo sapiens) (UniProt O43353). The experiment in a line: Inhibition of human RIPK2 at 10 uM relative to control.
In series [2] the target is T1, Nitric oxide synthase, inducible (Mus musculus) (UniProt P29477).
T1 sequence (whole entry): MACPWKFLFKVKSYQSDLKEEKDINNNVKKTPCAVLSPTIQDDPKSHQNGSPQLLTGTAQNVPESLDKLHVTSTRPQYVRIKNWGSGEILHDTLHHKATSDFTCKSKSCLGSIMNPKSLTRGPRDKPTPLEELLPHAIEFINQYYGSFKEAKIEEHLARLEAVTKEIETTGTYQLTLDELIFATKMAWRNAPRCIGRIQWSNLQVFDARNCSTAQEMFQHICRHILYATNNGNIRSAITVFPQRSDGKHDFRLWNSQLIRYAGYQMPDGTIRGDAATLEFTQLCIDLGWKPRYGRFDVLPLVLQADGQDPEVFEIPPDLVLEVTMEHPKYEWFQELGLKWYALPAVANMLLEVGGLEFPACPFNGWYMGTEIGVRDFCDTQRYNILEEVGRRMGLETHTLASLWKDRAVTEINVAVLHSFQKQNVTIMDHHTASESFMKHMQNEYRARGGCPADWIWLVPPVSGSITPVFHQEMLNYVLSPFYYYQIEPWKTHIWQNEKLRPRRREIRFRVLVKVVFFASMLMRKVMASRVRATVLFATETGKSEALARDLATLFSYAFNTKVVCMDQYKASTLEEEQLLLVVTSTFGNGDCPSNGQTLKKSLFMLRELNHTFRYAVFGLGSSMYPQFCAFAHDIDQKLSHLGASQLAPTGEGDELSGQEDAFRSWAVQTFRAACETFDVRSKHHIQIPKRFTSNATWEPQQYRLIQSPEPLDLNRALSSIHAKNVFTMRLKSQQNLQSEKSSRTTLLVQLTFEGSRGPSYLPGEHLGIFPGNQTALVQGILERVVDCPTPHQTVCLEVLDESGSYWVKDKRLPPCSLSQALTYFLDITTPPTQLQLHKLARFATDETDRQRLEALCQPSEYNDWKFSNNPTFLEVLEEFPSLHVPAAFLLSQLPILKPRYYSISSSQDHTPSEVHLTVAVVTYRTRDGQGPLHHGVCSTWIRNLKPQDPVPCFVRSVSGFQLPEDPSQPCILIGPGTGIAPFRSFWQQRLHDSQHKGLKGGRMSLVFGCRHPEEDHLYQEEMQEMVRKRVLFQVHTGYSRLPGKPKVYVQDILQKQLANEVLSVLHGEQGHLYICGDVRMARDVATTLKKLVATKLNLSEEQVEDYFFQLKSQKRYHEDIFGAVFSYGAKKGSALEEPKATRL
The experiment in a line: Inhibition of iNOS induction in mouse RAW264.7 cells assessed as NO production at 7.5 uM. The series is classed as cell-based. A digest of the protocol:
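RAW 264.7 cells seeded at 8 × 10⁴ per well in DMEM/10% FBS and grown 2 days. Then exposed to LPS with compound or DMSO for 20 h. Supernatant nitrite measured by Griess reaction (sulfanilamide/NED) at 550 nm minus 620 nm background, quantified against a sodium nitrite standard curve. At least four experiments in triplicate.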

Series [3] deals with Inhibitor of nuclear factor kappa-B kinase subunit beta (Homo sapiens) (UniProt O14920). The series is described as follows: Inhibition of human IKKbeta at 10 uM relative to control.
In series [4] the target is Mitogen-activated protein kinase 14 (Homo sapiens) (UniProt Q16539). The experiment in a line: Inhibition of human p38alpha MAPK at 10 uM relative to control.
Series [5] concerns the target Mitogen-activated protein kinase kinase kinase 7 (Homo sapiens) (UniProt O43318). The experiment in a line: Inhibition of human TAK1 at 10 uM relative to control.
For another series, the system named is RAW264.7. The experiment in a line: Cytotoxicity against mouse RAW264.7 cells assessed as living cells at 7.5 uM by MTT assay. Particulars: raw264.7, 7.5 µM. In kind it is cell-based. A digest of the protocol: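 RAW 264.7 macrophages: MTT viability assay run in parallel with each nitrite (Griess) experiment, same cell line and same compound treatment conditions.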
In general terms: Formazan colour is commonly taken as a measure of viable cells.

The target in series [6] is Serine/threonine-protein kinase TBK1 (Homo sapiens) (UniProt Q9UHD2). The experiment in a line: Inhibition of human TBK1 at 10 uM relative to control.
The target in series [7] is Protein kinase C beta type (Homo sapiens) (UniProt P05771). The series is described as follows: Inhibition of human PKCbeta2 at 10 uM relative to control.
Series [8] has as its target T2, Protein kinase C zeta type (Homo sapiens, UniProt Q05513).
T2 sequence (Q05513 whole entry): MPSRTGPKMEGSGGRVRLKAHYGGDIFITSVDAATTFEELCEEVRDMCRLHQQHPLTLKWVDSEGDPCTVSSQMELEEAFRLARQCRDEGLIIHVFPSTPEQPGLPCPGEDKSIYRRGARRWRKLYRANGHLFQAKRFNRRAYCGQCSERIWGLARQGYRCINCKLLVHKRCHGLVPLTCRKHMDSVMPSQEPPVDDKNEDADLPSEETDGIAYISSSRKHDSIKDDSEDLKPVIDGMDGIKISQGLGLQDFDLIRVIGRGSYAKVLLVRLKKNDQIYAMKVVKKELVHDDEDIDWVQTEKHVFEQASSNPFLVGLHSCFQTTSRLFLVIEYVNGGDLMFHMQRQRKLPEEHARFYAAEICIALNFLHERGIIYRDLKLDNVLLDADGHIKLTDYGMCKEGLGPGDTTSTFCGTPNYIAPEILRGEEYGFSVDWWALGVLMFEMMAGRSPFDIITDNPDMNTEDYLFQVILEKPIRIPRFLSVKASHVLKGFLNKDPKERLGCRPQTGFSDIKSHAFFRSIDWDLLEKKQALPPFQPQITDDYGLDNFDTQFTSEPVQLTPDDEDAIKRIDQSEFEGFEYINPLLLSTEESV
The experiment in a line: Inhibition of human PKCzeta assessed as phosphorylation reaction after 4 mins incubation by cell-free assay.

In series [9] the target is T3, Protein kinase C iota type (Homo sapiens) (UniProt P41743).
T3 sequence (whole entry): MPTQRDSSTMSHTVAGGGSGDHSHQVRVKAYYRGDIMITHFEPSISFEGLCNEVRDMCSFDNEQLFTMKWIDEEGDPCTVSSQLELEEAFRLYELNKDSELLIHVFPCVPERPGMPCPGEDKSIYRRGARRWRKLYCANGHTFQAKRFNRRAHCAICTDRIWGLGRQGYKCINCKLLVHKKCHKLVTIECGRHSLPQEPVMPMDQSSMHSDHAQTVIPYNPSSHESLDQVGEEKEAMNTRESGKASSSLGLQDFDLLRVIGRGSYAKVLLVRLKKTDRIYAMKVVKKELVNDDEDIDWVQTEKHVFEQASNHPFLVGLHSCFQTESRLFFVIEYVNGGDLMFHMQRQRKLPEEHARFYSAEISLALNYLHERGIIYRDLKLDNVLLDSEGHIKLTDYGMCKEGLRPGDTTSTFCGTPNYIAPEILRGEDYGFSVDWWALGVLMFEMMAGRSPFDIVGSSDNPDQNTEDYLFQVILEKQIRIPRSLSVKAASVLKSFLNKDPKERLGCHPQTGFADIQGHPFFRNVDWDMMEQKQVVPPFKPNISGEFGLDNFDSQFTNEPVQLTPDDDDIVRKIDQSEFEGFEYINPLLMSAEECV
The experiment in a line: Inhibition of PKCiota (unknown origin) at 20 uM. A digest of the protocol:
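Cell-free radiometric kinase assay with purified recombinant PKCι under conditions similar to the PKCζ assay. Reaction mixtures preincubated 4 min at 37 °C, then phosphorylation started with γ32P-ATP/Mg2+. Mean of at least two experiments.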

Series [10] has as its target T2, Protein kinase C zeta type. The series is described as follows: Inhibition of PKCzeta in human U937 cells assessed as inhibition of TNFalpha-induced NF-kappaB activation by reporter gene assay. The series is classed as cell-based, U-937. Background: Reporter assays use an easily measured gene product as a stand-in for the process of interest.
The species named for another series is Homo sapiens. The series is described as follows: Ratio of IC50 for PKCzeta val297leu mutant (unknown origin) to IC50 for wild type PKCzeta (unknown origin). The gist of the method:
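Cell-free radiometric assay with purified recombinant full-length PKCζ wild type or PIF-pocket V297L mutant. Enzyme present at 0.2 μM. 4 min preincubation at 37 °C, reaction started with γ32P-ATP/Mg2+. IC50 values are means of at least two experiments.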

Series [11] has as its target Protein kinase C zeta type (Homo sapiens, UniProt Q05513, V297L). The series is described as follows: Inhibition of PKCzeta val297leu mutant (unknown origin) assessed as phosphorylation reaction after 4 mins incubation by cell-free assay.
For series [12], the target named is T4, Protein kinase C zeta type (Homo sapiens) (UniProt Q05513).
T4 sequence (whole entry): T2 sequence (Q05513 whole entry)
The experiment in a line: Inhibition of PKCzeta in serum-starved human U937 cells assessed as inhibition of TNFalpha-stimulated activation loop phosphorylation at 2.5 to 5 uM by immunoblotting analysis. The series is classed as cell-based. The note with it: U-937. A digest of the protocol: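 U937 cells in RPMI/10% FBS, serum-starved 24 h, treated with compound or DMSO for 1 h, then TNFα 50 ng/mL for 30 min. Whole-cell lysates separated by SDS–PAGE (10% gel) and immunoblotted for phospho-PKCζ/λ (Thr410/403), with β-actin as loading control. Near-infrared detection. Two separate experiments.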
On the technique in general: A western blot detects proteins with antibodies after separation by electrophoresis.

Series [13] concerns the target T4, Protein kinase C zeta type (Homo sapiens). The series is described as follows: Inhibition of PKCzeta (unknown origin) expressed in HEK293 cells assessed as reduction in specific activity at 2 to 5 uM for 6 hrs after 30 mins IGF-I stimulation by in serum free medium. The series is classed as cell-based. A digest of the protocol:
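HEK293 cells transfected at 80% confluency with GST-PKCζ wild-type or V297L mutant plasmids. Next day switched to DMEM with 0.1% FCS and compound or DMSO for 6 h, then IGF-I 50 ng/mL final for 30 min at 37 °C. Lysed; GST-PKCζ pulled down on glutathione beads and eluted. 50 ng per reaction assayed for kinase activity with myelin basic protein as substrate. Triplicate treatments, two independent experiments.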

Each structure is given as a SMILES string. The source made the active and inactive calls. The rule behind the calls is not given here.

Sequence of Protein kinase C zeta type (Homo sapiens, UniProt Q05513, V297L) (Q05513 whole entry V297L): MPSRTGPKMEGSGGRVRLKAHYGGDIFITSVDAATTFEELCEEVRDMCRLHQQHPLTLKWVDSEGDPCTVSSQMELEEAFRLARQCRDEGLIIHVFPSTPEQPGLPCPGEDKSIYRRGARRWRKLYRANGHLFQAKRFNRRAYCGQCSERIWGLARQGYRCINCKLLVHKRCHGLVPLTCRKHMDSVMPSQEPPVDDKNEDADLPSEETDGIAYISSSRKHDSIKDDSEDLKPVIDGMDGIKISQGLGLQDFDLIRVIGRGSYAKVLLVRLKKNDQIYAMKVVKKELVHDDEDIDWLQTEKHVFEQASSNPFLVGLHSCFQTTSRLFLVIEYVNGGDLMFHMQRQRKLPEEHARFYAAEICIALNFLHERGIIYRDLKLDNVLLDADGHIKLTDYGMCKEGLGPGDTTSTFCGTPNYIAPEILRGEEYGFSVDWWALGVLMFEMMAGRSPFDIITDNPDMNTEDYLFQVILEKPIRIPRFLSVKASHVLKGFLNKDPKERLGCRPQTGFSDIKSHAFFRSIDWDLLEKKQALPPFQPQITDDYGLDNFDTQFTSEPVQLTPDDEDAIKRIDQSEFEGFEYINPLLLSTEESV
Sequence of Protein kinase C beta type (Homo sapiens) (P05771 2-671 limits assumed): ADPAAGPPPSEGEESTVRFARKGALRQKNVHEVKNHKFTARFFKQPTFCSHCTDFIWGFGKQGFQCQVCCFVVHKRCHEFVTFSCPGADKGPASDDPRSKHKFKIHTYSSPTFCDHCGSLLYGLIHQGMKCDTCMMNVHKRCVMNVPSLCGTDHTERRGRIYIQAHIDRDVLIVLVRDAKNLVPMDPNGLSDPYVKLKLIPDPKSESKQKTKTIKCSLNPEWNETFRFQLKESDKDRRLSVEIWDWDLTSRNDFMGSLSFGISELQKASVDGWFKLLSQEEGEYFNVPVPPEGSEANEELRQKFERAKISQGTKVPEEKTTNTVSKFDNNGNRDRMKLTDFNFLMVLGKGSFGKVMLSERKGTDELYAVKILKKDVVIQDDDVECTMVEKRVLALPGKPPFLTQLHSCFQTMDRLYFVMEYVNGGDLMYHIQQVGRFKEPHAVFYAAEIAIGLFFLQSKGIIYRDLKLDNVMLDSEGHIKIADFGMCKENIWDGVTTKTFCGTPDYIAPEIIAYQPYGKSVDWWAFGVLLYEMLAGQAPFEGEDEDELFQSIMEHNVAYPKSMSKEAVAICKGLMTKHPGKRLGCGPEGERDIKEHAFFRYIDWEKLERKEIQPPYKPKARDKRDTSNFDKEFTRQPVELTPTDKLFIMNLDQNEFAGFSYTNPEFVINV
Sequence of Mitogen-activated protein kinase 14 (Homo sapiens) (Q16539 whole entry): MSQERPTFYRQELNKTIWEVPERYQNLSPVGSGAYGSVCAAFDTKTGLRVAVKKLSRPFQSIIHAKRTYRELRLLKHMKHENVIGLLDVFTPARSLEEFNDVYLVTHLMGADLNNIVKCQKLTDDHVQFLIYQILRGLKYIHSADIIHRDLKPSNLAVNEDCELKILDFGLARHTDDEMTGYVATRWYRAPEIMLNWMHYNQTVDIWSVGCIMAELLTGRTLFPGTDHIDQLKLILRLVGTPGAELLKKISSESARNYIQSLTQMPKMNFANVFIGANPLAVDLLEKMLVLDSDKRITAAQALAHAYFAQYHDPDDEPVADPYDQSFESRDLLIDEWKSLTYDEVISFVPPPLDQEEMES
Sequence of Receptor-interacting serine/threonine-protein kinase 2 (Homo sapiens) (O43353 whole entry): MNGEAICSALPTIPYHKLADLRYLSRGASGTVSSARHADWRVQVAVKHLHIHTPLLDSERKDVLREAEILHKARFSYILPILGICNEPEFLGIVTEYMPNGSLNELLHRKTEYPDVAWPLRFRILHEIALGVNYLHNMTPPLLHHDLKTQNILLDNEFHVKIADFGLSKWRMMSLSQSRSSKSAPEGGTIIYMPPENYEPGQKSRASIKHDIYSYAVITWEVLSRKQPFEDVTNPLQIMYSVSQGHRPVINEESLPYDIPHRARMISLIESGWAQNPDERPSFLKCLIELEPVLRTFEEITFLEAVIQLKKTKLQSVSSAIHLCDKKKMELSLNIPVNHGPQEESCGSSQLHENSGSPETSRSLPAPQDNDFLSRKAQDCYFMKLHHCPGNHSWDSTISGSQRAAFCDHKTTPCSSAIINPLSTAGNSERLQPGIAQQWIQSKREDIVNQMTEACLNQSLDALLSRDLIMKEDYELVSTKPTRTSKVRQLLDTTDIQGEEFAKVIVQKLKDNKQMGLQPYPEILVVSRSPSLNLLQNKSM
Sequence of Mitogen-activated protein kinase kinase kinase 7 (Homo sapiens) (O43318 whole entry): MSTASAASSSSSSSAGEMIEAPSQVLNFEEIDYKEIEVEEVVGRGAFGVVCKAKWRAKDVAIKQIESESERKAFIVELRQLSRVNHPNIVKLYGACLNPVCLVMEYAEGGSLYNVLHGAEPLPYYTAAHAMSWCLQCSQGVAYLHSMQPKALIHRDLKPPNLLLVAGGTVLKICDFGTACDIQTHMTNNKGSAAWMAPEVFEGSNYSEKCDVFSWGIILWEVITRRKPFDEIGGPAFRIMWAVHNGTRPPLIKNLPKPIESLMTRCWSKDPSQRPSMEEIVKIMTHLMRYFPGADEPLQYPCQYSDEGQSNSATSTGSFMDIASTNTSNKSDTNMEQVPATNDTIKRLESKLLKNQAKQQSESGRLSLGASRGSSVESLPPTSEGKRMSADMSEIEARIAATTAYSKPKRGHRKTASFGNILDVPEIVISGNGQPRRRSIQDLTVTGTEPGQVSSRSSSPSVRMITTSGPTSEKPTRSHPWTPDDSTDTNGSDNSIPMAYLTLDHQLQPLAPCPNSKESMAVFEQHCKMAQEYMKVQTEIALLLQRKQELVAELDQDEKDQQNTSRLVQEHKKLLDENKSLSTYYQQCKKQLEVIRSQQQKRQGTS
Sequence of Inhibitor of nuclear factor kappa-B kinase subunit beta (Homo sapiens) (O14920 whole entry): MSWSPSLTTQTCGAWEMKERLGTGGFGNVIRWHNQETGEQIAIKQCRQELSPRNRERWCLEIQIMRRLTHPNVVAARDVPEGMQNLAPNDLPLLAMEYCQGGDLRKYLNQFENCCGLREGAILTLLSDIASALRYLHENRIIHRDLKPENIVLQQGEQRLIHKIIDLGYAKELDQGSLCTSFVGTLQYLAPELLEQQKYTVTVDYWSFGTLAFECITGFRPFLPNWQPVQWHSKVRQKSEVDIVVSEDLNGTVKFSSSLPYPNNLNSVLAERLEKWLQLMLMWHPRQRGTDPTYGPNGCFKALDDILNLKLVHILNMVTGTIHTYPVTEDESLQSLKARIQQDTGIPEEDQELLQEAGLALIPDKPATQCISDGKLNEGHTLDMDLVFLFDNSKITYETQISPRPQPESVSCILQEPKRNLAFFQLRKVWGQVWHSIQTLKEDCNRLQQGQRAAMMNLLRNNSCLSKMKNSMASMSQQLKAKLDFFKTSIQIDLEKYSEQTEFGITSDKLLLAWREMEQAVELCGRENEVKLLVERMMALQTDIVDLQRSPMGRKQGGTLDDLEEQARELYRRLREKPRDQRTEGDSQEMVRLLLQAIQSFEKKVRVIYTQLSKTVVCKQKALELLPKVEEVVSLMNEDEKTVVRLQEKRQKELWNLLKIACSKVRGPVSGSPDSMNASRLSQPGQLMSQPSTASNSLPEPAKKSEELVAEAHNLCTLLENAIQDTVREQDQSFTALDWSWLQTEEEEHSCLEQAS
Sequence of Serine/threonine-protein kinase TBK1 (Homo sapiens) (Q9UHD2 whole entry): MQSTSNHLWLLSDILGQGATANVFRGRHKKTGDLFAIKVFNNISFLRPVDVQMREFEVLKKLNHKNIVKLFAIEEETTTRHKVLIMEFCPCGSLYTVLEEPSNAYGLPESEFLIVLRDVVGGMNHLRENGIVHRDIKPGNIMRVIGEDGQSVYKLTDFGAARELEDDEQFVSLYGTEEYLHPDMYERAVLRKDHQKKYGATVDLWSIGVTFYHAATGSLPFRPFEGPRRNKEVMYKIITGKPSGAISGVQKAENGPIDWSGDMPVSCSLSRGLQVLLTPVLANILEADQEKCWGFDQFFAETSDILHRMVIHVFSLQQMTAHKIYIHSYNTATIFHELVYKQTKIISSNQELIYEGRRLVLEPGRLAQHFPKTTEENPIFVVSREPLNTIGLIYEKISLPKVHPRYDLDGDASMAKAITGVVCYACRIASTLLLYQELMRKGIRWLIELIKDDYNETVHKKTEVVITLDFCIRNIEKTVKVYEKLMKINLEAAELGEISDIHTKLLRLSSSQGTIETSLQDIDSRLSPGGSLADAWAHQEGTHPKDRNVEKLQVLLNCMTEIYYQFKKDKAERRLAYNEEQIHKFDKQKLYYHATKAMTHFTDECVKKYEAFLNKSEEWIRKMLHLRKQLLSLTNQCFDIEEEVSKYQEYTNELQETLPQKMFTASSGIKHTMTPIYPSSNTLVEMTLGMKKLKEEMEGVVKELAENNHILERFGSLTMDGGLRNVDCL

As for `CC(C)(C)C1=NN(c2ccc(Cl)cc2)C(c2ccc(O)cc2)C1` (centres undefined), the inhibition result in series [1], in series [3], in series [5], in series [6] and in series [7] was “inactive” each time. The values for the inhibition in series [2] and in series [4] were 50% and 10%, respectively. Further, the Activity result in the series with RAW264.7 is reported as “Non-toxic”.
With `Oc1ccc(C2CC(c3cccs3)=NN2c2ccc(C(F)(F)F)cc2)cc1` (centres undefined), the IC50 (as a rule, the concentration needed to halve the response being measured) in series [8] was determined as 400 nM; in [10], 2900 nM. For the same compound, the values for the inhibition in [2] and in series [9] were 69% and 45.9%, respectively. The Activity entry with RAW264.7 is reported as “Non-toxic”.
Take `Oc1ccc(C2CC(c3cccs3)=NN2c2ccc(Br)cc2)cc1` (centres undefined): the IC50 came out at 500 nM in series [8] and 1000 nM in series [11]. For the same compound, in the series filed under Homo sapiens, the Ratio IC50 is 2. Moreover, the figures for the inhibition in series [2] and in [9] were 65% and 21.4%, respectively. Besides, the Activity result in the series with RAW264.7 is listed as “Non-toxic”.
Consider `CC(C)(C)C1=NN(c2ccc(Cl)cc2)C(c2ccc(O)c(Cl)c2)C1` (centres undefined), for which the IC50 in series [8] stood at 700 nM; in [11], 14800 nM; in [10], 2900 nM. Besides, the Ratio IC50 in the series listed under Homo sapiens was determined as 20.8. Also, the inhibition (commonly how much of the control response was suppressed) in [9] came out at 0%. Also, in the series with RAW264.7, the Activity result was “Non-toxic”.
For the compound `CC(C)(C)C1=NN(c2ccccc2Cl)C(c2ccc(O)cc2)C1` (centres undefined), in [2], the inhibition was 26%. The Activity result in the series on RAW264.7 is on record as “Non-toxic”.
`COc1cc(/C=C/C(=O)CC(=O)/C=C/c2ccc(O)c(OC)c2)ccc1O` [CURCUMIN]: the inhibition in series [2] is 97%. The Activity result in the series on RAW264.7 is reported as “Non-toxic”.
`Cn1cc(C2=C(c3cn(CCCSC(=N)N)c4ccccc34)C(=O)NC2=O)c2ccccc21`: the inhibition result in series [12] and in series [13] was “inactive” each time. The inhibition entry in [7] was “Active”.
As to `CC(C)(C)C1=NN(c2ccccc2)C(c2ccc(O)cc2)C1` (centres undefined), in [2], the inhibition is 32%. In the series on RAW264.7, the Activity result is on record as “Non-toxic”.
Regarding `Oc1ccc(C2CC(c3ccccc3O)=NN2c2ccc(Cl)cc2)cc1` (centres undefined), the IC50 came to 1500 nM in [8] and 3100 nM in series [11]. In the series listed under Homo sapiens, the Ratio IC50 turned out to be 2.1. This compound also returned an inhibition in series [9] of 13.4%. The Activity entry in the series on RAW264.7 is given as “Non-toxic”.
